Assay results reported in ChEMBL document CHEMBL3108700, “Designing anti-inflammatory drugs from parasitic worms: a synthetic small molecule analogue of the Acanthocheilonema viteae product ES-62 prevents development of collagen-induced arthritis” (J Med Chem, 2013).
Active and inactive are the calls of the source. Unless noted, no cut-off for these calls is given here.

Assays:
[1] = Cytotoxicity against mouse BMDC assessed as reduction in cell viability
BMDC = test: Antiinflammatory activity in mouse BMDC assessed as downregulation of TLR4 expression; type: functional
[2] = target: T1, Toll-like receptor 4 (Mus musculus) (UniProt Q9QUK6); test: Inhibition of TLR4 in C57BL/6 mouse BMDC assessed as reduction of LPS-induced IL-23 production at 5 ug/mL preincubated for 2 hrs prior to LPS challenge measured after 24 hrs by ELISA
T1 sequence (whole entry): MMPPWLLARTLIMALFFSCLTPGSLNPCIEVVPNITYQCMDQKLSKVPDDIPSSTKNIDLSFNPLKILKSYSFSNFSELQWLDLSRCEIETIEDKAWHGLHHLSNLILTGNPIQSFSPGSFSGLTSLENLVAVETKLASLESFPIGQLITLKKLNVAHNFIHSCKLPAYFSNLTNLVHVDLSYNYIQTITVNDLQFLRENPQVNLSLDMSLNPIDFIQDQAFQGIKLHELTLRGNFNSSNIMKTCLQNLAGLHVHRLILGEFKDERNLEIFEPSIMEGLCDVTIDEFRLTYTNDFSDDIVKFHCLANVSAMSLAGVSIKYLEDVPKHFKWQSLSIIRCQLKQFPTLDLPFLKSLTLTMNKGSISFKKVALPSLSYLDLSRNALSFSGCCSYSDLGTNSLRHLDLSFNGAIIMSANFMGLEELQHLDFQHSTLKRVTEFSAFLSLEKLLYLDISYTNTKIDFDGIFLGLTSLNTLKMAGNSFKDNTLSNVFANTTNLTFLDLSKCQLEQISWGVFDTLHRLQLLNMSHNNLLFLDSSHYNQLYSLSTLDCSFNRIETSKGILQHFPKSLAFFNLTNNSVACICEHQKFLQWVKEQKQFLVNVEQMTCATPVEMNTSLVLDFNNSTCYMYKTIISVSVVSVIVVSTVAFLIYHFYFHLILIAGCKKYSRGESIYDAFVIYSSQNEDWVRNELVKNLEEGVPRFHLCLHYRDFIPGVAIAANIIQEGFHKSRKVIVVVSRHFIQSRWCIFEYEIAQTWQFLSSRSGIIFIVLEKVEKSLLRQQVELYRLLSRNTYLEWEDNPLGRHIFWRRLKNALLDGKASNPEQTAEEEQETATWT
Summary of the method: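 C57BL/6 bone marrow DCs were generated in complete RPMI with 10 ng/mL GM-CSF. They were preincubated ± compound at 5 μg/mL for 2 h, then stimulated with LPS for 24 h. TNF-α, IL-6 and IL-23 in conditioned medium were measured by ELISA. Values are means of triplicates ± SEM pooled from 4 experiments.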

Mus musculus [3] = test: (§1) Antiinflammatory activity in DBA/1 mouse collagen-induced arthritis model assessed as effect on number of PMA/ionomycin-stimulated gammadelta+ T cells expressing IFNgamma at 50 ug/kg, sc administered 2 days prior to collagen challenge continued till day 21 post collagen challenge by flow cytometric analysis relative to control; type: functional, organism-based; conditions: T-cell
Mus musculus [4] = test: as §1, with “reduction in” for “effect on”, “CD4+” for “gammadelta+”; type: functional, organism-based; conditions: T-cell
Summary of the method: (§2)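 CIA mice given test agent (1 μg/dose) or PBS subcutaneously on days −2, 0 and 21. Draining lymph node cells (10^6/mL) in complete RPMI were stimulated ± 50 ng/mL PMA plus 500 ng/mL ionomycin, with 10 μg/mL brefeldin A for 5 h at 37 °C. Cells were surface-stained for CD4, CD8 and γδ, fixed and permeabilized, then stained for intracellular IFNγ and IL-17A. Gating used isotype controls. Cell numbers per individual mouse; naive n = 7, treated groups n = 13.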

Mus musculus [5] = test: as §1, with “reduction in” for “effect on”, “CD8+” for “gammadelta+”; type: functional, organism-based; conditions: T-cell; summary of the method: as §2
Mus musculus [6] = test: Antiinflammatory activity in DBA/1 mouse collagen-induced arthritis model assessed as reduction of high disease scores at 50 ug/kg, sc administered 2 days prior to collagen challenge continued till day 21 post collagen challenge; type: functional, organism-based
Summary of the method: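 Collagen-induced arthritis mice were dosed subcutaneously (1 μg/dose) or given PBS on days −2, 0 and 21. Arthritis was scored clinically and hind paw width measured. Incidence was the % of mice with severity score ≥2 (cumulative) or ≥4 (high score). Results are mean ± SEM. Scores n = 13 per group, pooled from two experiments; paw width n = 7, from a single experiment.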

[7] = Cytotoxicity against CpG-stimulated BALB/c mouse BMDM assessed as loss of cell viability at 5 ug/mL preincubated for 18 hrs followed by CpG challenge measured after 24 hrs by 7-AAD staining-based flow cytometric analysis
Summary of the method: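 BALB/c bone marrow macrophages (2 × 10^5/well) were rested 24 h in complete RPMI, then given 5 μg/mL compound for 18 h. Cells were stained with 7-AAD for 10 min on ice and the dead fraction read by flow cytometry. One experiment is representative of two.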

[8] = target: T1, Toll-like receptor 4 (Mus musculus); test: Inhibition of TLR4 in BALB/c mouse BMDM assessed as reduction of LPS-stimulated IL-6 production at 0.2 ug/ml preincubated for 18 hrs followed by LPS challenge measured after 24 hrs by ELISA
[9] = target: T1, Toll-like receptor 4 (Mus musculus); test: Inhibition of TLR4 in BALB/c mouse BMDM assessed as reduction of LPS-stimulated IL-6 production at 5 ug/ml preincubated for 18 hrs followed by LPS challenge measured after 24 hrs by ELISA
Summary of the method: (§3)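 BALB/c male bone marrow macrophages were differentiated 7 days with L929 supernatant (≥99% CD11b+/F4/80+). Cells were plated at 2 × 10^5/well in triplicate, rested overnight, and given compounds at 5 μg/mL for 18 h. They were then stimulated with 100 ng/mL S. minnesota LPS, 10 ng/mL Pam3CSK4 (BLP) or 0.01 μM CpG for 24 h. Supernatant IL-12p40 and IL-6 were measured by ELISA (sensitivity 16 pg/mL).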

[10] = target: T1, Toll-like receptor 4 (Mus musculus); test: Inhibition of TLR4-mediated NFkappaB p65 activation in LPS-stimulated BALB/c mouse BMDM at 5 ug/ml preincubated for 18 hrs followed by LPS challenge measured after 1 hr by TransAM ELISA
Summary of the method: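 Bone marrow macrophages (4 × 10^6/well) had their medium changed after 24 h, were pretreated with compounds at 5 μg/mL for 18 h, then stimulated for 1 h with 100 ng/mL LPS, 10 ng/mL BLP or 1 μM CpG. Activated NFκB p65 in nuclear extracts was measured by TransAM ELISA in duplicate.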

[11] = target: T1, Toll-like receptor 4 (Mus musculus); test: Inhibition of TLR4 in BALB/c mouse BMDM assessed as downregulation of LPS-stimulated IL-6 level at 5 ug/ml preincubated for 18 hrs followed by LPS challenge measured after 24 hrs by ELISA relative to control; summary of the method: as §3
Mus musculus [12] = organism: Mus musculus; test: Inhibition of TLR4/IL-1R in BALB/c mouse BMDM assessed as downregulation of LPS-stimulated MyD88 expression at 5 ug/mL preincubated for 2 hrs followed by LPS challenge measured after 18 hrs by flow cytometric analysis (reference value: 127%); values are per cent of control

inhibition [2]: Active | inhibition [8]: inactive | inhibition [9]: Active | inhibition [10]: Active | inhibition [11]: Active | residual activity (Mus musculus [12]): 95.7%
SMILES: CN(C)CCS(=O)(=O)Cc1ccc(Br)cc1
Activity [1]: Non-toxic | Activity (BMDC): inactive | Activity (Mus musculus [3]): inactive | Activity (Mus musculus [4]): Active | Activity (Mus musculus [5]): Active | Activity (Mus musculus [6]): Active | Activity [7]: Non-toxic
